In ChEMBL document CHEMBL1132166, “Synthesis and biological evaluation of dihydrobenzofuran lignans and related compounds as potential antitumor agents that inhibit tubulin polymerization” (J Med Chem, 1999):
Each block holds one compound with its values, some of them ahead of it.

Legend:
[1] = target: Tubulin alpha chain (Sus scrofa) (UniProt P02550); conditions: Homo sapiens; 5.0 uM
[2] = target: Tubulin alpha chain (Sus scrofa) (UniProt P02550); conditions: Homo sapiens; 1.0 uM
[3] = tested on: Panel (Carcinoma cell lines); experiment: Average log GI50 value against a panel of human cancer cell lines; assay type: functional
In short: (§1)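 NCI in vitro human tumor cell line screening panel; each compound tested at a minimum of five concentrations at 10-fold dilutions, highest 100 µM, over a 48 h assay. GI50 is the molar concentration giving 50% growth inhibition. TGI and LC50 were also derived, and the average log GI50 was taken across all lines tested.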

MDA-MB-4 = experiment: Cytotoxicity against MDA-MB-435 breast cancer cell line; assay type: functional; conditions: Homo sapiens
In short: as §1

SR = experiment: Growth inhibitory activity determined against SR leukemia cell line; assay type: functional; conditions: Homo sapiens
In short: as §1

[4] = tested on: Panel (Carcinoma cell lines); experiment: The molar drug concentration required for 50% growth inhibition; assay type: functional; conditions: Homo sapiens
In short: as §1

RPMI-8226 = experiment: Growth inhibitory activity determined against RPMI-8226 leukemia cell line; assay type: functional; conditions: Homo sapiens
In short: as §1

BT-549 = experiment: Cytotoxicity against BT-549 breast cancer cell line; assay type: functional; conditions: Homo sapiens
In short: as §1

MCF7 [5] = experiment: Growth inhibitory activity determined against MCF-7/ADR-RES breast cancer cell line; assay type: functional; conditions: Homo sapiens
In short: as §1

HL-60 [6] = experiment: Compound was evaluated for its effect on the growth of HL 60 human leukemia cells; assay type: functional, cell-based
In short: (§2)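 HL-60 human leukemia cells were grown for 24 h with compound. Growth was measured as the increase in cell number from time zero, and the IC50 was taken from that growth. Mitotic arrest was scored as the fraction of cells with condensed chromosomes after 24 h at 10 µM.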

MCF7 [7] = experiment: Growth inhibitory activity determined against MCF-7 breast cancer cell line; assay type: functional; conditions: Homo sapiens
In short: as §1

CCRF-CEM = experiment: Growth inhibitory activity determined against CCRF-CEM leukemia cell line; assay type: functional; conditions: Homo sapiens
In short: as §1

Hs-578T = experiment: Growth inhibitory activity determined against HS 578 T breast cancer cell line; assay type: functional; conditions: Homo sapiens
In short: as §1

MDA-MB-231 = experiment: Growth inhibitory activity determined against MDA-MB-231/ATCC breast cancer cell line; assay type: functional; conditions: Homo sapiens
In short: as §1

MOLT-4 = experiment: Growth inhibitory activity determined against MOLT-4 leukemia cell line.; assay type: functional; conditions: Homo sapiens
In short: as §1

MDA-N = experiment: Cytotoxicity against MDA-N breast cancer cell line; assay type: functional; conditions: Homo sapiens
In short: as §1

Tubulin [8] = target: T1, Tubulin (Bos taurus, UniProt Q6B856+Q862L2+Q862F3); experiment: (§3) Inhibitory activity against purified bovine brain tubulin.
In short: (§4)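 Tubulin assembly: drug and tubulin were preincubated in glutamate for 15 min at 30 °C, then chilled on ice. GTP was added and assembly started by a 0→30 °C jump in a recording spectrophotometer. After 20 min, mixtures were chilled to 0 °C to confirm reversibility. IC50 was taken from inhibition of the extent of assembly across a drug concentration series (n = 3, SD).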

HL-60 [9] = experiment: Inhibitory activity against HL 60 cells; assay type: functional, cell-based; conditions: Homo sapiens
In short: as §2

Tubulin [10] = target: T1, Tubulin; experiment: as §3; assay type: functional
In short: as §4

Tubulin alpha chain (Sus scrofa), sequence (P02550 whole entry, looked up): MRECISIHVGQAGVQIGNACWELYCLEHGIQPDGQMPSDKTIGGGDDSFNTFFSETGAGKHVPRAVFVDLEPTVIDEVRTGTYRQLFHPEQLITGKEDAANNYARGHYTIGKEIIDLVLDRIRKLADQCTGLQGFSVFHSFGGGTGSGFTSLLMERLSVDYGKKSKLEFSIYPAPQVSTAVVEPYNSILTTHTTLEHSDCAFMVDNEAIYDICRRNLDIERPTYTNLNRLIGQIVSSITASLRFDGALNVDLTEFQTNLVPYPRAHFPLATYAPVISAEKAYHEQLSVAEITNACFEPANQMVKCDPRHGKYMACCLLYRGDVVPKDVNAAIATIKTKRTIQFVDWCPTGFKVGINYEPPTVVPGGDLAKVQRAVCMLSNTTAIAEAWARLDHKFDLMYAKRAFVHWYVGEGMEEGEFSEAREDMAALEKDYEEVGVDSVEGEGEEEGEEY

inhibition [1]: 100%
inhibition [2]: 88%
Structure (SMILES): COc1ccc(/C=C\c2cc(OC)c(OC)c(OC)c2)cc1O

log GI50 [3]: -4.01
Structure (SMILES): OCCCc1cc(O)c2c(c1)[C@@H](CO)[C@H](c1ccc(O)c(O)c1)O2

log GI50 [3]: -4.97
Structure (SMILES): COC(=O)CCc1cc(O)c2c(c1)[C@@H](C(=O)OC)[C@H](c1ccc(O)c(O)c1)O2

GI50 [4]: 0.3 µM
GI50 (RPMI-8226): 0.055 µM
GI50 [3]: 0.288 µM
GI50 (MCF7 [5]): 0.054 µM
IC50 (HL-60 [6]): 0.2 µM
GI50 (MCF7 [7]): 0.029 µM
GI50 (CCRF-CEM): 0.033 µM
GI50 (MDA-MB-231): 0.05 µM
GI50 (MOLT-4): 0.081 µM
Structure (SMILES): COC(=O)/C=C/c1cc(O)c2c(c1)[C@@H](C(=O)OC)[C@H](c1ccc(O)c(O)c1)O2
GI50 (MDA-MB-4): < 0.01 µM
GI50 (SR): 0.069 µM
GI50 (BT-549): < 0.01 µM
GI50 (Hs-578T): 0.045 µM
GI50 (MDA-N): < 0.01 µM

IC50 (Tubulin [8]): > 40 µM
GI50 [4]: 5.1 µM
IC50 (HL-60 [9]): 0.08 µM
IC50 (Tubulin [10]): > 40 µM
Structure (SMILES): COC(=O)/C=C/c1cc(OC)c2c(c1)[C@@H](C(=O)OC)[C@H](c1ccc(OC)c(OC)c1)O2

GI50 [4]: 3.3 µM
IC50 (Tubulin [10]): > 40 µM
Structure (SMILES): COC(=O)/C=C/c1cc(OC)c2c(c1)[C@@H](C(=O)OC)[C@H](c1ccc(O)c(OC)c1)O2
